Target: Sodium channel protein type 1/2/3 subunit alpha (Rattus norvegicus, UniProt P04774+P04775+P08104)
Assay: Displacement of [3H]BTX from sodium channel of rat cerebral cortex synaptosomes
Procedure, shortened: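 Synaptosomal membranes from rat cerebral cortex incubated 1 h at 37 °C with 1 nmol/L [3H]BTX-B in choline Cl/HEPES-Tris buffer pH 7.4 containing glucose, KCl and MgSO4, plus scorpion venom. Nonspecific binding defined with 100 μmol/L aconitine. Stopped by vacuum filtration through glass fiber and two buffer washes.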

Row | Compound | Ki [nM]
1 | CN(c1nc2ccccc2s1)C1CCN(C[C@H](O)COc2ccc(F)c(F)c2)CC1 | 203
2 | Cc1cccc(C)c1OC[C@@H](C)N | 22700
3 | C[C@@H](CN1CCC2(C)c3ccc(O)cc3C[C@@H]1C2(C)C)Oc1ccccc1 | 149
4 | COC(C)CN1CCC2(C)c3ccc(O)cc3C[C@@H]1C2(C)C (some centres undefined) | > 10000
5 | CO[C@@H](C)CN1CCC2(C)c3cccc(O)c3C[C@H]1C2(C)C | 10000
6 | C[C@H](CN1CCC2(C)c3ccc(O)cc3C[C@H]1C2(C)C)Oc1ccccc1 | 864
7 | CO[C@H](C)CN1CCC2(C)c3cccc(O)c3C[C@@H]1C2(C)C | 3310
8 | CO[C@@H](C)CN1CCC2(C)c3ccccc3C[C@@H]1C2(C)C | 4700
9 | C[C@@H](CN1CCC2(C)c3ccc(O)cc3C[C@@H]1C2(C)C)OCc1ccccc1 | 312
10 | CC1[C@H]2Cc3c(O)cccc3C1(C)CCN2C[C@H](C)OCc1ccccc1 (some centres undefined) | 54
11 | C[C@H](CN1CCC2(C)c3ccc(O)cc3C[C@H]1C2(C)C)OCc1ccccc1 | 1230
12 | C[C@@H](CN1CCC2(C)c3ccc(O)cc3C[C@H]1C2(C)C)Oc1ccccc1 | 1530
13 | C[C@H](CN1CCC2(C)c3cccc(O)c3C[C@@H]1C2(C)C)OCC1CCCCC1 | 241
14 | CC12CCN(CCc3ccccc3)[C@H](Cc3cc(O)ccc31)C2(C)C | 1060
15 | C[C@@H](CN1CCC2(C)c3cccc(O)c3C[C@@H]1C2(C)C)OCC1CCCCC1 | 208
16 | CC(CN1CCC2(C)C[C@@H]1Cc1c(O)cccc12)OCc1ccccc1 (some centres undefined) | 47
17 | CC1[C@H]2Cc3c(O)cccc3C1(C)CCN2C[C@@H](C)OCc1ccccc1 (some centres undefined) | 153
18 | COC(C)CN1CCC2(C)c3cc(O)ccc3C[C@@H]1C2(C)C (some centres undefined) | 6010
19 | C[C@@H](CN1CCC2(C)c3ccc(O)cc3C[C@H]1C2(C)C)OCc1ccccc1 | 1870
20 | C[C@H](CN1CCC2(C)c3cccc(O)c3C[C@H]1C2(C)C)OCc1ccccc1 | 1490
21 | C[C@@H](CN1CCC2(C)c3cccc(O)c3C[C@H]1C2(C)C)OCc1ccccc1 | 1330
22 | C[C@H](CN1CCC2(C)c3ccc(O)cc3C[C@@H]1C2(C)C)Oc1ccccc1 | 662
23 | CC12CCN(CCc3ccccc3)[C@@H](Cc3cc(O)ccc31)C2(C)C | 1290
24 | CO[C@@H](C)CN1CCC2(C)c3cccc(O)c3C[C@@H]1C2(C)C | 783
25 | COC(C)CN1CCC2(C)c3c(O)cccc3C[C@@H]1C2(C)C (some centres undefined) | 8990
26 | CO[C@H](C)CN1CCC2(C)c3cccc(O)c3C[C@H]1C2(C)C | 10000
27 | C[C@H](CN1CCC2(C)c3ccc(O)cc3C[C@@H]1C2(C)C)OCc1ccccc1 | 382
28 | COc1ccc2c(c1)[C@]13CCCC[C@@H]1[C@H](C2)N(C)CC3 [DEXTROMETHORPHAN] | 4800
29 | Cc1ccc(-c2nc(C)c(CN3CCN(C(c4ccccc4)c4ccccc4)CC3)[nH]2)cc1 [Lifarizine] | 259

Reference: BindingDB's records for doi:10.1021/jm020875j (Boehringer Ingelheim Pharma, 2002)
